# ChEMBL document CHEMBL2417459, “Chrysophaentins are competitive inhibitors of FtsZ and inhibit Z-ring formation in live bacteria” (Bioorg Med Chem, 2013)
# Activity calls are given as the source filed them. The rule behind the calls is not given here.
# Key:
# Escherichia coli [1] = test: Inhibition of C-terminal YFP-fused Escherichia coli FtsZ cloned in Escherichia coli envA1 assessed as mislocalization of protein throughout cell at 680 uM after 30 mins by fluorescence microscopic analysis
# Summary of the method: (§1)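 envA1 carrying arabinose-inducible pFtsZ-YFP grown in LB with 20 µg/mL chloramphenicol at 37 °C to OD600 ~0.2, then induced with 0.4% L-arabinose for 30 min. Cells washed in PBS/tetracycline and resuspended in LB. 1 mL aliquots treated in 1% MeOH or 1% DMSO for 30 or 60 min. Imaged by confocal fluorescence (ex 488, em 558) plus DIC, 100× objective.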
# Escherichia coli [2] = test: Inhibition of C-terminal RFP-fused Escherichia coli FtsZ cloned in Escherichia coli envA1 assessed as intact red fluorescent Z-ring formation at 680 uM after 30 to 60 mins by fluorescence microscopic analysis
# Summary of the method: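 envA1 carrying arabinose-inducible pFtsZ-tdTomato (pFtsZ-RFP), induced and treated by the same protocol, 680 µM for 30 min. Red fluorescence imaged (ex 555, em 630) alongside the yellow channel and DIC at 30 and 60 min post induction.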
# [3] = target: T1, Cell division protein FtsZ (Bacillus subtilis, UniProt A5Z1V5); test: Inhibition of Bacillus subtilis FtsZ GTPase activity assessed as production of inorganic phosphate measured up to 60 mins by malachite green-phosphomolybdate colorimetric assay
# T1 sequence (A5Z1V5 whole entry): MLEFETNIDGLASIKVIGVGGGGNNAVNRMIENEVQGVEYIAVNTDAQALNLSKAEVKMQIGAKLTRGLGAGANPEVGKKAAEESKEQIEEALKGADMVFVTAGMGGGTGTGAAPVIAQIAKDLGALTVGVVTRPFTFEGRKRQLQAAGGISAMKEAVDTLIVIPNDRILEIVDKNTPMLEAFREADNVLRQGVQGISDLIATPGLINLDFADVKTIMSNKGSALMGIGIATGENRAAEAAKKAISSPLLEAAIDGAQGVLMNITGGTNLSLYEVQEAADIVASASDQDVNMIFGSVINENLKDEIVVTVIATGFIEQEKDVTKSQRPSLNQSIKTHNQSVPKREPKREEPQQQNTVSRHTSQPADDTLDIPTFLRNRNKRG
# [4] = target: T2, Cell division protein FtsZ (Bacillus subtilis) (UniProt A5Z1V5); test: Inhibition of Bacillus subtilis SU570 GFP-fused FtsZ assessed as perturbation of Z-ring formation at 12 uM after 60 mins by fluorescence microscopic analysis
# T2 sequence (whole entry): T1 sequence (A5Z1V5 whole entry)
# [5] = Inhibition of recombinant Escherichia coli FtsZ GTPase activity expressed in Escherichia coli BL21 (DE3) assessed as production of inorganic phosphate after 10 mins by malachite green-phosphomolybdate colorimetric assay
# Summary of the method: (§2)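 Recombinant EcFtsZ, purified by ammonium sulfate precipitation, ion exchange and gel filtration, used at 2 µM with 0.25 mM GTP in 50 mM MES pH 6.0, 100 mM KCl, 5 mM MgCl2. Incubated 10 min at 23 °C with serially diluted inhibitor. Pi read at 635 nm by malachite green-phosphomolybdate against a standard curve to give IC50. Triton X-100 at 0.01% where stated.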
# Escherichia coli [6] = test: Inhibition of recombinant Escherichia coli FtsZ GTPase activity expressed in Escherichia coli BL21 (DE3) assessed as production of inorganic phosphate up to 600 uM after 10 mins by malachite green-phosphomolybdate colorimetric assay in presence of triton X-100; summary of the method: as §2
# [7] = target: T2, Cell division protein FtsZ (Bacillus subtilis); test: Displacement of mant-GTP from Bacillus subtilis FtsZ by fluorescence anisotropy analysis
# Summary of the method: (§3)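 Nucleotide-free B. subtilis FtsZ (380 nM) with mant-GTP (500 nM), titrated with competitor. Displacement read as the change in fluorescence anisotropy and fit by least squares to a simple competition model. GTP (150 µM) served as the displacement control.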
# [8] = target: T2, Cell division protein FtsZ (Bacillus subtilis); test: Displacement of [3H]-GTP from Bacillus subtilis FtsZ assessed as equilibrium association constant by scintillation counting assay
# Summary of the method: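 Nucleotide-free B. subtilis FtsZ (70 nM) incubated with 3H-GTP (100 nM) and competitor. FtsZ-bound label measured by co-sedimentation and scintillation counting. 3H-GTP binding constant determined separately. Data fit to a simple competition model.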
# Escherichia coli [9] = test: Antibacterial activity against Escherichia coli K12 C600 envA1 assessed as growth inhibition after 18 hrs by microbroth dilution method; details: envA1, 18 h
# [10] = target: T3, Cell division protein FtsZ (Staphylococcus aureus) (UniProt P0A031); test: Inhibition of recombinant Staphylococcus aureus FtsZ GTPase activity expressed in Escherichia coli BL21 (DE3) assessed as production of inorganic phosphate up to 600 uM after 20 mins by malachite green-phosphomolybdate colorimetric assay in presence of triton X-100
# T3 sequence (whole entry): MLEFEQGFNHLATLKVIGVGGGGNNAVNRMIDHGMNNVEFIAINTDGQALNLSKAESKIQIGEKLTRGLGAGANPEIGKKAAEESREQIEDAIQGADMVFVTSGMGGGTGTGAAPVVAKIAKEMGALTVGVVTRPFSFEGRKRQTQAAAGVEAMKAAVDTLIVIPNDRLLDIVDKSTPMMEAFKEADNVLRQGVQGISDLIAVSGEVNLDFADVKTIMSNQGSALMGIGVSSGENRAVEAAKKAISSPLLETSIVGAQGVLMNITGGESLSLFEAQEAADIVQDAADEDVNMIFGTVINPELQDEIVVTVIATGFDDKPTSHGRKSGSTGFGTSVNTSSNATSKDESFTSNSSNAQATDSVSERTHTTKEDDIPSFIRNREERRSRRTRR
# Summary of the method: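 Recombinant SaFtsZ at 6 µM with 0.25 mM GTP in 50 mM MES pH 6.0, 100 mM KCl, 5 mM MgCl2, plus 0.01% Triton X-100. Incubated 20 min at 30 °C with serially diluted inhibitor. Pi measured at 635 nm by malachite green-phosphomolybdate against a standard curve.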
# Escherichia coli [11] = test: Inhibition of C-terminal YFP-fused Escherichia coli FtsZ cloned in Escherichia coli envA1 assessed as protein dispersion in from of patches throughout cytoplasm at 340 uM after 30 to 60 mins by fluorescence microscopic analysis; summary of the method: as §1
# [12] = target: T2, Cell division protein FtsZ (Bacillus subtilis); test: Displacement of mant-GTP from Bacillus subtilis FtsZ assessed as equilibrium association constant by fluorescence anisotropy analysis; summary of the method: as §3
# [13] = target: T4, Cell division protein FtsZ (Staphylococcus aureus, UniProt P0A031); test: Inhibition of recombinant Staphylococcus aureus FtsZ GTPase activity expressed in Escherichia coli BL21 (DE3) assessed as production of inorganic phosphate after 20 mins by malachite green-phosphomolybdate colorimetric assay
# T4 sequence (P0A031 whole entry): T3 sequence (whole entry)
# Summary of the method: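 SaFtsZ (recombinant; stored at −80 °C in 50 mM Tris pH 7.4, 50 mM KCl, 1 mM EDTA, 10% glycerol), 6 µM, with 0.25 mM GTP in 50 mM MES pH 6.0, 100 mM KCl, 5 mM MgCl₂. Run 20 min at 30 °C with serially diluted inhibitor. Pi read at 635 nm against a standard curve to give IC₅₀. DMSO control up to 8%.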
# Escherichia coli [14] = test: Inhibition of C-terminal YFP-fused Escherichia coli FtsZ cloned in Escherichia coli envA1 assessed as Z ring formation at 340 uM after 30 to 60 mins by fluorescence microscopic analysis; summary of the method: as §1
# Escherichia coli [15] = test: Inhibition of C-terminal YFP-fused Escherichia coli FtsZ cloned in Escherichia coli envA1 assessed as mislocalization of protein throughout cell at 120 uM after 30 to 60 mins by fluorescence microscopic analysis; summary of the method: as §1
# Escherichia coli [16] = test: Inhibition of C-terminal YFP-fused Escherichia coli FtsZ cloned in Escherichia coli envA1 assessed as mislocalization of protein in polar region at 4.9 uM after 30 to 60 mins by fluorescence microscopic analysis; summary of the method: as §1
# Escherichia coli [17] = test: Inhibition of C-terminal YFP-fused Escherichia coli FtsZ cloned in Escherichia coli envA1 assessed as protein dispersion in from of patches throughout cytoplasm at 125 uM after 30 to 60 mins by fluorescence microscopic analysis; summary of the method: as §1
# Escherichia coli [18] = test: Inhibition of C-terminal YFP-fused Escherichia coli FtsZ transformed in Escherichia coli envA1 assessed as Z ring formation at 125 uM after 30 to 60 mins by fluorescence microscopic analysis; summary of the method: as §1
structure (smiles),measurement,setting,value
COc1ccc2cc3[n+](cc2c1OC)CCc1cc2c(cc1-3)OCO2,inhibition,Escherichia coli [1],Active
same,inhibition,Escherichia coli [2],inactive
COc1cc(C/C=C(/Cl)Cc2cc(O)cc(O)c2)c(OC)cc1Cl,IC50,[3],70 µM
same,inhibition,[4],Active
same,IC50,[5],37 µM
same,inhibition,Escherichia coli [6],Active
same,inhibition,[7],Dose-dependent effect
same,Ka,[8],0.87 ×10⁵ /M
same,MIC50,Escherichia coli [9],84 µM
same,inhibition,[10],Active
same,inhibition,Escherichia coli [11],Active
same,Ka,[12],1.5 ×10⁵ /M
same,IC50,[13],38 µM
same,inhibition,Escherichia coli [14],Active
CCN(CC)CCNc1nc(/C=C/c2ccc(Cl)cc2)nc2cc3ccccc3cc12,inhibition,Escherichia coli [15],Active
Oc1ccc(Cl)cc1Cc1cc(Cl)cc(Cc2cc(Cl)ccc2O)c1O,inhibition,Escherichia coli [16],Active
Oc1cc(O)c2c(c1)C/C(Cl)=C\Cc1cc(c(Cl)cc1O)Oc1c(O)cc(cc1O)C/C(Cl)=C\Cc1cc(c(Cl)cc1O)O2,IC50,[5],9.9 µM
same,inhibition,Escherichia coli [6],Active
same,MIC50,Escherichia coli [9],27 µM
same,inhibition,[10],Active
same,inhibition,Escherichia coli [17],Active
same,inhibition,Escherichia coli [18],Active
same,IC50,[13],67 µM
